This is an account of results in ChEMBL document CHEMBL4732088, “Identification and optimization of piperlongumine analogues as potential antioxidant and anti-inflammatory agents via activation of Nrf2” (Eur J Med Chem, 2021).

Data set [1] concerns PC-12. The data set is described as follows: Neuroprotective activity against 6-OHDA-induced cell damage in rat PC12 cells assessed as cell viability at 20 uM after 24 hrs by MTT assay (reference value: 45.23 +/- 4.37 %). Format: functional. The conditions noted are these: for viability at 20 µM: read-out: Activity. On the technique in general: Tetrazolium dyes change colour on reduction, which living cells bring about.

Data set [2] concerns PC-12. The data set is described as follows: Neuroprotective activity against H2O2-induced cell damage in rat PC12 cells assessed as cell viability at 20 uM after 24 hrs by MTT assay (reference value: 46 +/- 4.12 %). The note with it: read-out: Activity. Format: functional.
Data set [3] concerns PC-12. The data set is described as follows: Cytotoxicity against rat PC12 cells at 50 uM by MTT assay. Format: cell-based. The note with it: pc-12, 50 µM. In a few lines: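 Rat PC12 cells exposed to compounds at 50 μM; viability by MTT assay.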
Data set [4] concerns PC-12. The data set is described as follows: Neuroprotective activity against 6-OHDA-induced cell damage in rat PC12 cells at 20 uM after 24 hrs by MTT assay. Format: functional, cell-based.
In data set [5] the test system is PC-12. Briefly: Neuroprotective activity against H2O2-induced cell damage in rat PC12 cells at 20 uM after 24 hrs by MTT assay. Format: functional, cell-based.
Data set [6] deals with PC-12. Briefly: Upregulation of Nrf2 expression in rat PC12 cells at 20 uM after 24 hrs by Western blot analysis. Format: functional, cell-based. In a few lines: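 Rat PC12 cells exposed to compound for 24 h. Nrf2 protein detected by western blot. Mean ± SD, n = 3.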
For orientation: In western blotting, separated proteins are transferred to a membrane and probed.

Active and inactive are the calls of the source. No cut-off for these calls is given here.

Regarding `O=C(/C=C/c1cccs1)N1CCNC1=O`, the values for the viability at 20 µM with PC-12 [1] and in the data set on PC-12 [2] were 64.2% and 65.2%, respectively.
`N#Cc1ccc(C(=O)N2CCN(C(=O)/C=C/c3ccc(F)cc3)C2=O)cc1`: the values for the viability at 20 µM in the data set with PC-12 [1] and in the data set on PC-12 [2] were 52.3% and 55.1%, respectively. In addition, the Activity result with PC-12 [3] is given as “Toxic”.
Take `CC(C)(C)C(=O)N1CCN(C(=O)/C=C/c2ccco2)C1=O`: the results for the viability at 20 µM in the data set on PC-12 [1] and with PC-12 [2] were 68.3% and 69.7%, respectively.
Consider `CC(C)(C)C(=O)N1CCN(C(=O)/C=C/c2ccccc2F)C1=O`, for which the values for the viability at 20 µM in the data set on PC-12 [1] and in the data set with PC-12 [2] were 72.3% and 72.4%, respectively.
Take `O=C(/C=C/c1ccccc1)N1CCNC1=O`: the result in the data set on PC-12 [4], with PC-12 [1] and with PC-12 [5] was Active.
With `CC(C)(C)C(=O)N1CCN(C(=O)/C=C/c2ccc(Cl)cc2)C1=O`, the results for the viability at 20 µM with PC-12 [1] and in the data set on PC-12 [2] were 71.1% and 72%, respectively.
For `CC(C)(C)C(=O)N1CCN(C(=O)/C=C/c2ccc(F)cc2)C1=O` the same measures were 72.2% and 73.6%.
The corresponding values for `CC(C)(C)C(=O)N1CCN(C(=O)/C=C/c2cccc(F)c2)C1=O` are 69.3% and 71%.
Consider `O=C(/C=C/c1ccc(F)cc1)N1CCN(C(=O)c2cccs2)C1=O`, for which the viability at 20 µM was found to be 60.8% with PC-12 [1] and 62.2% in the data set with PC-12 [2].
`CC(C)(C)C(=O)N1CCN(C(=O)/C=C/c2ccccc2Cl)C1=O`: the viability at 20 µM in the data set with PC-12 [1] was 69%; in the data set with PC-12 [2], 70%.
Turning to `C=CC(=O)N1CCN(C(=O)/C=C/c2ccc(F)cc2)C1=O`, the viability at 20 µM worked out at 43.8% with PC-12 [1] and 44% with PC-12 [2]. For the same compound, in the data set on PC-12 [3], the Activity result is “Toxic”.
With `O=C(/C=C/c1ccc(C(F)(F)F)cc1)N1CCNC1=O`, the results for the viability at 20 µM in the data set on PC-12 [1] and with PC-12 [2] were 65.3% and 67.7%, respectively.
Consider `CN(C)C(=O)N1CCN(C(=O)/C=C/c2ccc(F)cc2)C1=O`, for which the viability at 20 µM is 71.3% with PC-12 [1] and 73.8% in the data set with PC-12 [2].
Regarding `CC(C)(C)C(=O)N1CCN(C(=O)/C=C/c2cccc3ccccc23)C1=O`, the viability at 20 µM was 71.8% with PC-12 [1] and 72.3% in the data set with PC-12 [2].
Take `O=C(/C=C/c1ccccc1)N1CCCNC1=O`: the result with PC-12 [4], in the data set with PC-12 [1] and in the data set on PC-12 [5] was Active.
For the compound `CCN(C)C(=O)N1CCN(C(=O)CCc2ccc(F)cc2)C1=O`, the viability at 20 µM with PC-12 [1] was 62.5%; in the data set on PC-12 [2], 59.5%.
As for `CC(C)(C)C(=O)N1CCN(C(=O)/C=C/c2cccs2)C1=O`, the viability at 20 µM with PC-12 [1] worked out at 68.2%; with PC-12 [2] it was 69.2%.
In the case of `CC(C)(C)C(=O)N1CCN(C(=O)/C=C/c2ccccc2)C1=O`, the viability at 20 µM in the data set with PC-12 [1] worked out at 60.1%; in the data set with PC-12 [2] it was 61.5%.
The corresponding values for `O=C(/C=C/c1ccco1)N1CCNC1=O` are 60% and 64.1%.
As for `CC(C)(C)C(=O)N1CCN(C(=O)/C=C/c2ccc(C#N)cc2)C1=O`, the viability at 20 µM is 71.1% with PC-12 [1] and 71.4% with PC-12 [2].
For `CC(C)(C)C(=O)N1CCN(C(=O)/C=C/c2ccc3c(c2)OCO3)C1=O` the same measures were 62.3% and 63.3%.
On to `C=C(C)C(=O)N1CCN(C(=O)/C=C/c2ccc(F)cc2)C1=O`, for which the viability at 20 µM with PC-12 [1] was found to be 30.2%; in the data set with PC-12 [2], 38%. The Activity entry in the data set with PC-12 [3] was “Toxic”.
`CC(C)(C)C(=O)N1CCN(C(=O)/C=C/c2ccncc2)C1=O`: the viability at 20 µM with PC-12 [1] turned out to be 69.6%; in the data set with PC-12 [2], 71.1%.
In the case of `O=C(/C=C/c1ccc(F)cc1)N1CCN(C(=O)c2ccccc2)C1=O`, the viability at 20 µM with PC-12 [1] turned out to be 60.3%; with PC-12 [2], 63.3%.
For `O=C(/C=C/c1ccc(F)cc1)N1CCN(C(=O)CCCl)C1=O`, the figures for the viability at 20 µM in the data set with PC-12 [1] and in the data set on PC-12 [2] were 37.1% and 43.2%, respectively. The Activity result in the data set with PC-12 [3] is recorded as “Toxic”.
`CC(C)(C)C(=O)N1CCN(C(=O)/C=C/c2cccc(Cl)c2)C1=O`: the viability at 20 µM in the data set with PC-12 [1] is 68.3%; with PC-12 [2] it was 69.2%.
In the case of `O=C(/C=C/c1ccc(F)cc1)N1CCNC1=O`, the result in the data set with PC-12 [6] was Active. Besides, the viability at 20 µM in the data set on PC-12 [1] is 69.1%; in the data set with PC-12 [2], 68.6%.
On to `CC(C)(C)C(=O)N1CCN(C(=O)/C=C/c2ccc(C(F)(F)F)cc2)C1=O`, for which the results for the viability at 20 µM in the data set with PC-12 [1] and with PC-12 [2] were 71.1% and 72.5%, respectively.
For `CC(C)(C)C(=O)N1CCN(C(=O)/C=C/c2c(F)cccc2Cl)C1=O`, the viability at 20 µM with PC-12 [1] was determined as 71.1%.
For `O=C(CCc1ccc(F)cc1)N1CCNC1=O`, the viability at 20 µM with PC-12 [1] was found to be 56.3%; in the data set with PC-12 [2], 53.6%.
For `CCCC(=O)N1CCN(C(=O)/C=C/c2ccc(F)cc2)C1=O` the same measures were 69.3% and 70.2%.
With `CC(=O)N/C(=C\c1ccccc1)C(=O)N1CCN(C(=O)C(C)(C)C)C1=O`, the viability at 20 µM in the data set with PC-12 [1] stood at 71.2%; in the data set with PC-12 [2] it was 72.7%.
As to `CCC(=O)N1CCN(C(=O)/C=C/c2ccc(F)cc2)C1=O`, the viability at 20 µM was 70.2% with PC-12 [1] and 71.6% in the data set on PC-12 [2].
With `CC(=O)N1CCN(C(=O)/C=C/c2ccc(F)cc2)C1=O`, the viability at 20 µM in the data set on PC-12 [1] worked out at 72.3%; with PC-12 [2], 70.4%.
`O=C(/C=C/c1ccccc1)N1CCCCC1=O`: the result in the data set with PC-12 [4], in the data set on PC-12 [1] and in the data set on PC-12 [5] was Active.
As to `O=C(/C=C/c1ccc(F)cc1)N1CCN(C(=O)N2CCCCC2)C1=O`, the viability at 20 µM in the data set on PC-12 [1] worked out at 72.1%; in the data set with PC-12 [2] it was 72.8%.
Regarding `COc1cc(/C=C/C(=O)N2CCC=CC2=O)cc(OC)c1OC` [PIPLARTINE], the Activity entry in the data set with PC-12 [3] is “Toxic”.
